Source: ChEMBL document CHEMBL1155337, “N-substituted bis-C-alkyloxadiazolones as dual effectors: efficient intermediates to amidoximes or amidines and prodrug candidates of potent antimalarials” (Bioorg Med Chem Lett, 2009)
Calls of active or inactive are those of the source. The calls are words filed in the database; no cut-off is given here.

What was measured:
[1] = test system: Plasmodium falciparum; experiment: Antimalarial activity against chloroquine-sensitive Plasmodium falciparum Nigerian; format: functional, organism-based
Summary of the method: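 In vitro IC50 values are means of at least two independent experiments, each run in duplicate.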

[2] = test system: Plasmodium vinckei petteri; experiment: Antimalarial activity against Plasmodium vinckei petteri 279BY infected in Swiss mice (Mus musculus) assessed as reduction in parasitaemia level at 10 mg/kg, intraperitoneal measured after 4 days; format: functional; settings: ip, 96 h
Summary of the method: (§1)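 Female Swiss mice were infected with P. vinckei petteri 279BY on day 0. Compound was given intraperitoneally or orally once daily for four consecutive days (days 1–4 post infection). Three doses were tested per compound, with 3 mice per dose. Parasitemia was monitored against untreated control, and cleared animals were followed 28 days for recrudescence. ED50 was derived from the dose series.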

[3] = test system: Plasmodium vinckei petteri; experiment: Antimalarial activity against Plasmodium vinckei petteri 279BY infected peroral daily dosed Swiss mice (Mus musculus) assessed as reduction in parasitaemia level measured after 4 days; format: functional; settings: po, 96 h; summary of the method: as §1
[4] = test system: Plasmodium vinckei petteri; experiment: Antimalarial activity against Plasmodium vinckei petteri 279BY infected in Swiss mice (Mus musculus) at 10 mg/kg, intraperitoneal after 4 days; format: functional, organism-based; parameters: dose 10 mg/kg; summary of the method: as §1
[5] = test system: Plasmodium vinckei petteri; experiment: Antimalarial activity against Plasmodium vinckei petteri 279BY infected in Swiss mice (Mus musculus) assessed as reduction in parasitaemia level at 90 mg/kg, perorally relative to control; format: functional; parameters: scale not given: the % may be the effect or the level left; settings: route oral; summary of the method: as §1
[6] = test system: Plasmodium vinckei petteri; experiment: Antimalarial activity against Plasmodium vinckei petteri 279BY infected in Swiss mice (Mus musculus) assessed as reduction in parasitaemia level at 5 mg/kg, intraperitoneally relative to control; format: functional; parameters: scale not given: the % may be the effect or the level left; settings: route intraperitoneal; summary of the method: as §1
[7] = test system: Plasmodium vinckei petteri; experiment: Antimalarial activity against Plasmodium vinckei petteri 279BY infected in Swiss mice (Mus musculus) assessed as reduction in parasitaemia level at 180 mg, perorally relative to control; format: functional; parameters: scale not given: the % may be the effect or the level left; summary of the method: as §1
[8] = test system: Plasmodium vinckei petteri; experiment: Antimalarial activity against Plasmodium vinckei petteri 279BY infected intraperitoneally daily dosed Swiss mice (Mus musculus) assessed as reduction in parasitaemia after 28 days; format: functional; settings: ip, 672 h; summary of the method: as §1
[9] = test system: Mus musculus; experiment: Toxicity in Plasmodium vinckei petteri 279BY infected Swiss mice (Mus musculus) at 5 mg/kg, intraperitoneally; format: organism-based; parameters: dose 5 mg/kg, route intraperitoneal; settings: in vivo, ip
[10] = test system: Mus musculus; experiment: Toxicity in Plasmodium vinckei petteri 279BY infected Swiss mice (Mus musculus) at >10 mg/kg, intraperitoneally; format: organism-based; settings: in vivo, ip

Structure (SMILES)	IC50 [1] [nM]	ED50 [2] [mg/kg]	ED50 [3] [mg/kg]	also measured
Cl.Cl.N=C(CCCCCCCCCCCCC(=N)NCc1ccccc1)NCc1ccccc1	4.6	> 20	> 90	Activity [4]: inactive
Cl.Cl.N=C(N)CCCCCCCCCCCCC(=N)N		> 10	> 100	Activity [4]: inactive
O=c1[nH]c(CCCCCCCCCCCCc2noc(=O)[nH]2)no1		> 20	100	
CCn1c(CCCCCCCCCCCCc2noc(=O)n2CC)noc1=O	10000	> 10	> 20	
Cc1c(CCO)sc[n+]1CCCCCCCCCCCC[n+]1csc(CCO)c1C.[Br-].[Br-] [ALBITIAZOLIUM BROMIDE]		0.2	13	
O/N=C(/CCCCCCCCCCCC/C(=N/O)NCc1ccccc1)NCc1ccccc1	1040	> 20	> 90	
COCCn1c(CCCCCCCCCCCCc2noc(=O)n2CCOC)noc1=O	6450	> 20	90	Activity [5]: 50%
Cn1c(CCCCCCCCCCCCc2noc(=O)n2C)noc1=O		> 20	> 45	
CCN/C(CCCCCCCCCCCC/C(=N/O)NCC)=N\O	6200	3.1	> 180	Activity [6]: 76%; Activity [7]: 20%
CCNC(=N)CCCCCCCCCCCCC(=N)NCC.Cl.Cl	9.4	6.3	> 180	ED50 [8]: 6.3 mg/kg
O=c1onc(CCCCCCCCCCCCc2noc(=O)n2Cc2ccccc2)n1Cc1ccccc1	4950	> 20	> 90	
CN/C(CCCCCCCCCCCC/C(=N/O)NC)=N\O	10100		> 180	Activity [6]: 44%; Activity [9]: Toxic
N/C(CCCCCCCCCCCC/C(N)=N/O)=N\O			120	
CNC(=N)CCCCCCCCCCCCC(=N)NC.Cl.Cl	14.4		> 180	Activity [10]: Toxic; Activity [4]: inactive
COCCNC(=N)CCCCCCCCCCCCC(=N)NCCOC.Cl.Cl	9.2	8	> 90	ED50 [8]: 8 mg/kg
COCCN/C(CCCCCCCCCCCC/C(=N/O)NCCOC)=N\O	2950		> 180	Activity [6]: 33%; Activity [7]: 16%; Activity [9]: Toxic
